The structures appear in SMILES notation. pIC50: −log10 of the molar value. Bounds are passed on as bounds.

The values below come from ChEMBL document CHEMBL4428077, “Synthesis and Biological Evaluation of N-((1-(4-(Sulfonyl)piperazin-1-yl)cycloalkyl)methyl)benzamide Inhibitors of Glycine Transporter-1” (J Med Chem, 2016).

A short description of data set [1]: Drug level in cynomolgus monkey plasma at 3 mg/kg, po measured at 3 hrs post dose by LC-MS/MS analysis. Type of data set: ADME, organism-based, Macaca fascicularis.
A short description of data set [2]: Apparent terminal half life in cynomolgus monkey plasma at 1 mg/kg, iv or 5 mg/kg, po by LC-MS/MS analysis. The conditions noted are these: read-out: betat1/2(app) (converted). In kind it is ADME, organism-based, Macaca fascicularis. In outline: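 Single-dose PK in female cynomolgus monkeys, n = 3 per group: 1.5 μmol/kg IV in 5% DMSO/10% Solutol in saline, pH 6.5 (2 mL/kg), or 7.8 μmol/kg PO in 5% Solutol in 20% Captisol, 25 mM PBS, pH 2 (5 mL/kg). Plasma parameters reported as mean ± SD.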

Another data set has as its target Cytochrome P450 3A4 (Homo sapiens, UniProt P08684). The data set can be described thus: Inhibition of CYP3A4 (unknown origin). Type of data set: ADME.
Data set [3] is described as follows: Drug level in cynomolgus monkey plasma at 3 mg/kg, po measured at 12 hrs post dose by LC-MS/MS analysis. In kind it is ADME, organism-based, Macaca fascicularis.
Data set [4] can be described thus: Drug level in po dosed cynomolgus monkey plasma measured up to 24 hrs post dose by LC-MS/MS analysis. In kind it is ADME, organism-based, Macaca fascicularis. As to conditions: in vivo.
A short description of data set [5]: Protein binding in rat plasma. In kind it is ADME, cell-free. As to conditions: read-out: PPB (converted).
Another data set has as its target Cytochrome P450 2C19 (Homo sapiens, UniProt P33261). The experiment in a line: Inhibition of CYP2C19 (unknown origin). Type of data set: ADME.
Data set [6] in a line: Drug level in cynomolgus monkey plasma at 3 mg/kg, po measured at 4 hrs post dose by LC-MS/MS analysis. Type of data set: ADME, organism-based, Macaca fascicularis.
Data set [7] can be described thus: Drug level in cynomolgus monkey plasma at 3 mg/kg, po measured at 1 hr post dose by LC-MS/MS analysis. Type of data set: ADME, organism-based, Macaca fascicularis.
Data set [8] in a line: Drug level in cynomolgus monkey plasma at 10 mg/kg, po measured at 4 hrs post dose by LC-MS/MS analysis. In kind it is ADME, organism-based, Macaca fascicularis.
Data set [9] in a line: Intrinsic clearance in cynomolgus monkey. In kind it is ADME, Macaca fascicularis.
The nature of data set [10]: Drug level in cynomolgus monkey CSF at 0.3 to 3 mg/kg, po measured up to 24 hrs post dose by LC-MS/MS analysis. The conditions noted are these: in vivo, BLD = below limit of detection. Type of data set: ADME, organism-based, Macaca fascicularis, Cerebrospinal fluid. In a few lines: (§1)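 Cynomolgus monkeys (n = 3/group) fitted with subcutaneous CSF ports were dosed orally at 0.4−15.7 μmol/kg in 5% Solutol plus 20% Captisol in 25 mM PBS, pH 2. CSF (about 0.30 mL) and blood were sampled predose and at 0.5, 1, 2, 3, 4, 8, 12 and 24 h. Quantitation limit 1.0 ng/mL; mean ± SD.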

Data set [11] can be described thus: Drug level in cynomolgus monkey CSF at 10 mg/kg, po measured at 8 hrs post dose by LC-MS/MS analysis. The conditions noted are these: read-out: Drug uptake. Type of data set: ADME, organism-based, Macaca fascicularis, Cerebrospinal fluid. In outline: as §1
Data set [12] in a line: Intrinsic clearance in human. In kind it is ADME.
Data set [13] is described as follows: Apparent terminal half life in Sprague-Dawley rat plasma at 10 mg/kg, po or 2 mg/kg, iv administered as single dose by LC-MS/MS analysis. In kind it is ADME, organism-based. The conditions noted are these: read-out: betat1/2(app) (converted). In outline:
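Single-dose PK in drug-naive adult male Sprague−Dawley rats, n = 3 per group: 3.1 μmol/kg IV in 5% DMSO/10% Solutol in saline (5 mL/kg), or 15.7 μmol/kg PO in 5% Solutol/10% Captisol in 25 mM PBS, pH adjusted to 2 with HCl. Plasma parameters reported as mean ± SD.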

Data set [14] can be described thus: Drug level in cynomolgus monkey CSF at 10 mg/kg, po measured at 4 hrs post dose by LC-MS/MS analysis. Type of data set: ADME, organism-based, Macaca fascicularis, Cerebrospinal fluid. The conditions noted are these: read-out: Drug uptake. In a few lines:
as §1

The nature of data set [15]: Drug level in cynomolgus monkey CSF at 10 mg/kg, po measured at 3 hrs post dose by LC-MS/MS analysis. In kind it is ADME, organism-based, Macaca fascicularis, Cerebrospinal fluid. As to conditions: read-out: Drug uptake. In outline: as §1
Data set [16] can be described thus: Toxicity in cynomolgus monkey assessed as gross behavioral abnormality at 0.3 to 10 mg/kg, po measured up to 24 hrs post dose. Type of data set: organism-based, Macaca fascicularis. As to conditions: in vivo. In a few lines: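 Cynomolgus monkeys (n = 3/group) received an oral dose of 0.4, 1.5, 4.7 or 15.7 μmol/kg in 5% Solutol/20% Captisol in 25 mM PBS, pH 2. CSF was drawn via subcutaneous ports and blood sampled predose and at 0.5–24 h.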

Data set [17] in a line: Drug level in cynomolgus monkey plasma at 3 mg/kg, po measured at 8 hrs post dose by LC-MS/MS analysis. In kind it is ADME, organism-based, Macaca fascicularis.
Data set [18] in a line: Drug level in cynomolgus monkey plasma at 10 mg/kg, po measured at 24 hrs post dose by LC-MS/MS analysis. Type of data set: ADME, organism-based, Macaca fascicularis.
Data set [19] in a line: Drug level in Sprague-Dawley rat brain at 10 mg/kg, po qd for 5 days measured 2 hrs post last dose by LC-MS/MS analysis. Type of data set: ADME, organism-based. As to conditions: read-out: Drug uptake. In a few lines:
(§2)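 Drug-naive Sprague−Dawley rats (n = 5/group) were dosed orally once daily for 5 days in 5% Solutol plus 20% Captisol in 25 mM PBS, pH 2, and sacrificed 2 h after the last dose. Drug was measured in CSF, brain and plasma; mean ± SEM.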

Data set [20] relates to Rattus norvegicus. The experiment in a line: In vivo inhibition of glycine transporter-1 in Sprague-Dawley rat assessed as CSF glycine level at 1 mg/kg, po qd for 5 days measured 2 hrs post last dose by LC-MS/MS analysis relative to control. Type of data set: functional. Also on record: scale not given: the % may be the effect or the level left. In a few lines:
(§3)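 Drug-naive Sprague-Dawley rats, n = 5 per group, dosed orally once daily for 5 days with vehicle or 1.6, 4.8 or 16.1 μmol/kg. Vehicle was 5% Solutol / 20% Captisol in 25 mM PBS, pH 2. Killed 2 h or 48 h after the last dose. CSF glycine was expressed as % of vehicle control (vehicle 2 h post last dose), mean ± SEM. Two-way ANOVA with Tukey test.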

Data set [21] can be described thus: Drug level in Sprague-Dawley rat brain at 30 mg/kg, po measured 2 hrs post dose by LC-MS/MS analysis. In kind it is ADME, organism-based. The conditions noted are these: read-out: Drug uptake. In outline: (§4)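 Drug-naive Sprague−Dawley rats (n = 4−5/group) were dosed orally once in 5% Solutol plus 20% Captisol in 25 mM PBS, pH 2, and euthanized 2 h later by CO₂. CSF was drawn from the cisterna magna. Drug was measured in CSF, brain and plasma; data as mean ± SEM.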

A short description of data set [22]: Drug level in Sprague-Dawley rat CSF at 100 mg/kg, po measured 2 hrs post dose by LC-MS/MS analysis. Type of data set: ADME, organism-based, Cerebrospinal fluid. As to conditions: read-out: Drug uptake. In a few lines:
as §4

Data set [23] can be described thus: Drug level in Sprague-Dawley rat brain at 1 mg/kg, po qd for 5 days measured 2 hrs post last dose by LC-MS/MS analysis. In kind it is ADME, organism-based. The conditions noted are these: read-out: Drug uptake. In outline: as §2
Data set [24] can be described thus: Drug level in Sprague-Dawley rat CSF at 10 mg/kg, po qd for 5 days measured 2 hrs post last dose by LC-MS/MS analysis. Type of data set: ADME, organism-based, Cerebrospinal fluid. The conditions noted are these: read-out: Drug uptake. In outline: as §2
Data set [25] concerns Rattus norvegicus. The data set can be described thus: In vivo inhibition of glycine transporter-1 in Sprague-Dawley rat assessed as CSF glycine level at 3 mg/kg, po qd for 5 days measured 2 hrs post last dose by LC-MS/MS analysis relative to control. In kind it is functional. Also noted: scale not given: the % may be the effect or the level left. In a few lines: as §3
Data set [26] can be described thus: Drug level in Sprague-Dawley rat brain at 3 mg/kg, po qd for 5 days measured 2 hrs post last dose by LC-MS/MS analysis. Type of data set: ADME, organism-based. As to conditions: read-out: Drug uptake. In outline: as §2

Sequence of Cytochrome P450 2C19 (P33261 whole entry): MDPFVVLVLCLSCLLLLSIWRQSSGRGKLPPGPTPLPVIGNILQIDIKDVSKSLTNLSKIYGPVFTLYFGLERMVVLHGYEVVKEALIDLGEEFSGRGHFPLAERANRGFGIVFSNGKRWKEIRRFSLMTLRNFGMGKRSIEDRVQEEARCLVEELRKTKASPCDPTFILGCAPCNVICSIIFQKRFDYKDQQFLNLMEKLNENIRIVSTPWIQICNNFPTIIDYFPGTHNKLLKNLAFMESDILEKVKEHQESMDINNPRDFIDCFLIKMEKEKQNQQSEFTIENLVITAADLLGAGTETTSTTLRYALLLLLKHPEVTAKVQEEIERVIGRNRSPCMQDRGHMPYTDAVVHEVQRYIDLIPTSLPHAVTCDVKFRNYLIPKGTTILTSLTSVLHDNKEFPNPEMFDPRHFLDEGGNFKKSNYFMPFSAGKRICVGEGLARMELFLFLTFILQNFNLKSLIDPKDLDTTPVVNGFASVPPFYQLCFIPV
Sequence of Cytochrome P450 3A4 (P08684 whole entry): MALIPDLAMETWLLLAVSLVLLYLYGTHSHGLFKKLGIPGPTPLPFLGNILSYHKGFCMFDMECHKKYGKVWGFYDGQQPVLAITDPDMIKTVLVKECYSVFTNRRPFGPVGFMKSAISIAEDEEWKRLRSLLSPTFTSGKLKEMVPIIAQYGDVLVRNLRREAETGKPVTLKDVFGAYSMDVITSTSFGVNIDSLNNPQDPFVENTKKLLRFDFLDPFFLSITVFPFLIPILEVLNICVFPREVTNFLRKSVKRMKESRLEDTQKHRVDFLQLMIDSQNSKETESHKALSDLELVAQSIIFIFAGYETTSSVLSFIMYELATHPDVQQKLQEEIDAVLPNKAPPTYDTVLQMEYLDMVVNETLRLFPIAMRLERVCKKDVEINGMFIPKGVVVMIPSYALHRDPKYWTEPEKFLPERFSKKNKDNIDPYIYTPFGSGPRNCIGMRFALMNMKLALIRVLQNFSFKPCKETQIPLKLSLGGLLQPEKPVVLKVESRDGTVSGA

In the case of `CC(NC(=O)c1ccc(C(F)(F)F)cc1Cl)C1(N2CCN(S(=O)(=O)c3cn(C)nn3)CC2)CCC(F)(F)CC1.Cl` (single isomer, unassigned; (+)), the concentration at 3 h in [1] was 5.7 ng/mL; in data set [15], 11.3 ng/mL. Further, the values for the half-life in [2] and in [13] were 6.27 h and 4.33 h, respectively. In addition, the pIC50 on Cytochrome P450 3A4 and against Cytochrome P450 2C19 was below 5.14 each time. Further, in data set [3], the concentration at 12 h was below 1 ng/mL. The Drug uptake result was “Dose-dependent effect” in data set [4] and “Bld” in [10]. For the same compound, the fraction unbound in [5] is 0.13. Further, the concentration at 4 h in [6] was found to be 3.7 ng/mL; in data set [8], 224 ng/mL; in data set [14], 8.4 ng/mL. Besides, the concentration at 1 h in data set [7] stood at 3.6 ng/mL. The CL in [9] came out at 12 microL/ml/min; in data set [12] it was 4 microL/ml/min. The concentration at 8 h in [11] worked out at 7.6 ng/mL; in [17], 2 ng/mL. Further, the Activity entry in data set [16] is “Non-Toxic”. In addition, the concentration at 24 h in [18] amounted to 10.3 ng/mL.

As to `Cl.Cn1cc(S(=O)(=O)N2CCN(C3(CNC(=O)c4ccc(C(F)(F)F)cc4Cl)CCC(F)(F)CC3)CC2)nn1`, the concentration at 2 h in [19] was found to be 69.4 nM; in data set [21], 66.8 nM; in data set [22], 7.6 nM; in data set [23], 21 nM; in [24] it was 1.9 nM; in data set [26], 44.8 nM. The Activity amounted to 188% with Rattus norvegicus [20] and 266.3% in the data set on Rattus norvegicus [25].

As usually defined, the pIC50 is the IC50 on a negative log10 scale, so that one unit is a factor of ten.
